Publication PMC3447998 (Biochemistry, 2012)
Entries after “also recorded” stand apart in the source; their conditions may differ.

How the values were obtained:
[1] = test system: N-terminus of protein; settings: yeast and mammals; ref [24],[25]; cited from earlier work
[2] = test system: FLAG-tagged NRMT; test: Co-precipitation of endogenous proteins with FLAG-tagged NRMT; format: binding; settings: FLAG-tagged NRMT expressed in 293LT cells; Coomassie-stained gel
Summary of the method: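 NRMT carrying a C-terminal FLAG tag was expressed in 293LT cells. Endogenous partner proteins were co-immunoprecipitated with it. Immunoprecipitates were resolved on a 10% polyacrylamide gel and stained with Coomassie blue.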

[3] = test system: endogenous NRMT (293LT cells); test: Co-precipitation of endogenous NRMT with FLAG-tagged substrate proteins; format: binding; settings: C-terminally FLAG-tagged protein expressed in 293LT cells
Summary of the method: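 C-terminally FLAG-tagged RCC1 or VRK2 expressed in 293LT cells, immunoprecipitated with anti-FLAG, and run on 10% polyacrylamide gel with Coomassie staining. On-bead material washed 3× with 100 mM ammonium bicarbonate (pH 8.0), then reduced, carbamidomethylated and digested with endoproteinase Glu-C (enzyme:protein 1:20). Peptides acidified to pH 3.5 and analysed by nano-LC-MS on C18 capillary columns.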

[4] = test system: N-terminus of protein expressed in 293LT cells; format: cell-based; settings: MS
Summary of the method: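 FLAG-tagged constructs were transfected into 293LT cells by calcium phosphate and immunoprecipitated on anti-FLAG beads. Bead-bound protein was reduced, carbamidomethylated and Glu-C digested (1:20). Peptides went to nanoflow reverse-phase HPLC-microESI with a high-resolution MS scan, then 5–10 data-dependent CAD/ETD MS2 scans. Spectra were interpreted manually. Each form's summed extracted-ion-chromatogram area over all charge states was divided by the peptide's total area.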

[5] = test system: N-terminal methylation in mouse spleen; settings: mouse spleen lysate/extract, MS
Summary of the method: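 Proteins from mouse spleen extract were immunoprecipitated with anti-me3-SPK antibody. On-bead samples were washed in 100 mM ammonium bicarbonate pH 8.0, reduced, carbamidomethylated and digested with Glu-C (1:20). Peptides were analysed by nanoflow reverse-phase HPLC with CAD/ETD tandem MS. N-terminal modifications were assigned by manual interpretation of the spectra.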

| Molecule | N-terminal acetylation reported (in words) [1] | capture / co-precipitation of endogenous NRMT (in words) [3] | further results |
| --- | --- | --- | --- |
| PTPCAAX2: protein tyrosine phosphatase PTPCAAX2 (protein, UniProt Q12974 1-164, looked up) Protein tyrosine phosphatase …: MNRPAPVEISYENMRFLITHNPTNATLNKFTEELKKYGVTTLVRVCDATYDKAPVEKEGIHVLDWPFDDGAPPPNQIVDDWLNLLKTKFREEPGCCVAVHCVAGLGRAPVLVALALIECGMKYEDAVQFIRQKRRGAFNSKQLLYLEKYRPKMRLRFRDTNGHC | reported to be N-terminally acetylated | – | – |
| Mina53: possesses a potential N-terminal methylation motif, MPKKAKPT (protein) MPKKAKPTGSGKEEGPAPCKQMKLEAAGGPSALNFDSPSSLFESLISPIKTETFFKEFWEQKPLLIQRDDPALATYYGSLFKLTDLKSLCSRGMYYGRDVNVCRCVNGKKKVLNKDGKAHFLQLRKDFDQKRATIQFHQPQRFKDELWRIQEKLECYFGSLVGSNVYITPAGSQGLPPHYDDVEVFILQLEGEKHWRLYHPTVPLAREYSVEAEERIGRPVHEFMLKPGDLLYFPRGTIHQADTPAGLAHSTHVTISTYQNNSWGDFLLDTISGLVFDTAKEDVELRTGIPRQLLLQVESTTVATRRLSGFLRTLADRLEGTKELLSSDMKKDFIMHRLPPYSAGDGAELSTPGGKLPRLDSVVRLQFKDHIVLTVLPDQDQSDEAQEKMVYIYHSLKNSRETHMMGNEEETEFHGLRFPLSHLDALKQIWNSPAISVKDLKLTTDEEKESLVLSLWTECLIQVV | – | unable to capture endogenous NRMT | co-precipitation with FLAG-tagged NRMT (in words) [2]: co-precipitates; also recorded: co-precipitated with FLAG-tagged NRMT; cleavage of the initial Met residue ([4]; both samples, data not shown): 100% |
| RCC1-FLAG: FLAG-tagged RCC1, possesses a S-P-K motif (protein, left off: FLAG, C-terminal, kept) SPKRIAKRRSPPADAIPKSKKVKVSHRSHSTEPGLVLTLGQGDVGQLGLGENVMERKKPALVSIPEDVVQAEAGGMHTVCLSKSGQVYSFGCNDEGALGRDTSVEGSEMVPGKVELQEKVVQVSAGDSHTAALTDDGRVFLWGSFRDNNGVIGLLEPMKKSMVPVQVQLDVPVVKVASGNDHLVMLTADGDLYTLGCGEQGQLGRVPELFANRGGRQGLERLLVPKCVMLKSRGSRGHVRFQDAFCGAYFTFAISHEGHVYGFGLSNYHQLGTPGTESCFIPQNLTSFKNSTKSWVGFSGGQHHTVCMDSEGKAYSLGRAEYGRLGLGEGAEEKSIPTLISRLPAVSSVACGASVGYAVTKDGRVFAWGMGTNYQLGTGQDEDAWSPVEMMGKQLENRVVLSVSSGGQHTVLLVKDKEQS | – | efficiently captured endogenous NRMT | capture / co-precipitation of endogenous NRMT (in words) ([3]; listed as RCC1): NRMT is co-precipitated |
| TSNAX protein: protein with SNK-N-terminus (protein, UniProt Q99598 1-290, looked up) Translin-associated protein X: MSNKEGSGGFRKRKHDNFPHNQRREGKDVNSSSPVMLAFKSFQQELDARHDKYERLVKLSRDITVESKRTIFLLHRITSAPDMEDILTESEIKLDGVRQKIFQVAQELSGEDMHQFHRAITTGLQEYVEAVSFQHFIKTRSLISMDEINKQLIFTTEDNGKENKTPSSDAQDKQFGTWRLRVTPVDYLLGVADLTGELMRMCINSVGNGDIDTPFEVSQFLRQVYDGFSFIGNTGPYEVSKKLYTLKQSLAKVENACYALKVRGSEIPKHMLADVFSVKTEMIDQEEGIS | reported to be N-terminally acetylated | – | – |
| MLC9: Myosin Light Chain isoform (protein, 100% N-terminally acetylated (by MS); left off: FLAG, C-terminal, kept) MSSKRAKAKTTKKRPQRATSNVFAMFDQSQIQEFKEAFNMIDQNRDGFIDKEDLHDMLASLGKNPTDEYLEGMMSEAPGPINFTMFLTMFGEKLNGTDPEDVIRNAFACFDEEASGFIHEDHLRELLTTMGDRFTDEEVDEMYREAPIDKKGNFNYVEFTRILKHGAKDKDD | – | cannot IP endogenous NRMT | N-terminal methylation in vivo (in words) [5]: methylated at the N-terminus in vivo; also recorded: N-terminally methylated; N-terminal modification (in words) ([4]; 293LT cells, immunoprecipitated protein): not N-terminally methylated; N-terminal acetylation ([4]; over-expressed in 293LT cells): 100% |
| ENSA protein: protein with SQK-N-terminus (protein, UniProt O43768 2-121, looked up) Alpha-endosulfine: SQKQEEENPAEETGEEKQDTQEKEGILPERAEEAKLKAKYPSLGQKPGGSDFLMKRLQKGQKYFDSGDYNMAKAKMKNKQLPSAGPDKNLVTGDHIPTPQDLPQRKSSLVTSKLAGGQVE | reported to be N-terminally acetylated | – | – |
